L major viab: inhibitors of Leishmania major promastigote growth | Leishmania major promastigotes, resazurin fluorescence viability | inhibition, % at 10 µM | 9% of 200,000 active | AID 1063;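 also: promastigotes grown with compound for 44 hours at 28 °C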
G6PDH CS: L. mesenteroides G6PDH inhibition counter-screen | 0.12% of 200,000 active | inhibition, % at 5 µM | AID 1020 | Purified L. mesenteroides G6PDH, diaphorase/resazurin coupled fluorescence, 45 min
Diaphorase act: activates diaphorase or chemically reduces, flagging diaphorase assay artifacts; Diaphorase/resazurin coupled assay, resorufin fluorescence, 16 min; active compounds read high; 1 = vehicle wells, 0 = NADH-free wells; activation factor at 20 µM; 0.005% of 190,000 active; AID 1229;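 active = diaphorase activity raised at least twofold by the compound at 20 µM; inactive = activation factor below 2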
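Test system: Clostridium kluyveri diaphorase, purified enzyme. Buffer or medium: 50 mM HEPES pH 7.4 buffer plus MgCl2 and Tween 20. Also added: 0.114 mM NADH and 0.1 mM resazurin, final amounts. Dosing: compound 20 µM once, DMSO 1%. Schedule: 16 min enzyme reaction, ambient temperature. Detection: fluorescence of resorufin, 544 nm excitation, 590 nm emission.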
WT yeast gro inh: growth inhibition of WT yeast, mitochondrial fusion screen; mitochondrial fusion phenotypic screen, WT strain; inhibition, % at 10 µM; 2.1% of 190,000 active; AID 1362; in the data active = inhibition above about 58%; tested in S. cerevisiae
Diaph inh CS: counter-screen for diaphorase-based assays: diaphorase inhibitors and chemical oxidizers; inhibition, % at 20 µM; diaphorase resazurin-to-resorufin fluorescence, NADH, 16 min; bacterial (C. kluyveri) enzyme, not human; 0.69% of 190,000 active;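 active = primary screen inhibition at 20 µM above a set limit, cut at about 50% in these data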
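Benchmarks: positive control wells lacking NADH, neutral wells with DMSO only. System: bacterial diaphorase enzyme (C. kluyveri). Input: 0.14 U/mL diaphorase, enzyme working solution. Detection: resorufin fluorescence, excitation 544 nm, emission 590 nm. Times: 16-min room-temperature incubation before reading.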
Large screens that a line does not name were inactive. A selection: hits, their analogues and other compounds. The true share with any hit is near 11%. Rule as the data show it, unless noted: active = inhibition above about 50%; inactive = the rest.

CC(=O)N/C(=C\c1ccccc1)C(=O)Nc1ccccc1C	none
Cc1cnn(-c2cc(N/N=C/c3ccccc3Cl)ncn2)c1	none
CCOC(=O)Cn1c(CN2CCN(C(c3ccccc3)c3ccccc3)CC2)nc2c1c(=O)n(C)c(=O)n2C	L major viab 52.5
COc1ccc(CCNC(=O)CC2Nc3ccccc3NC2=O)cc1 (stereo not drawn)	none
Cc1nc2cc(NC(=O)N3CCN(c4ccccn4)CC3)ccc2o1	none
Cc1cc(=O)c2cccc(Br)c2[nH]1	none
CCOC(=O)N1CCN(CC(O)COc2ccc(OC)cc2C(C)(C)C)CC1 (stereo not drawn)	L major viab 59.0
O=C(COC(=O)C1Cc2ccccc2CN1C(=O)c1ccccc1Cl)Nc1ccc(N2CCOCC2)cc1 (stereo not drawn)	L major viab 77.2
CCOC(=O)N1CCN(C(=O)Cc2ccc(Cl)cc2)CC1	none
COc1ccc(S(=O)(=O)Nc2ccccc2C(=O)NC(C)(C)C)cc1OC	none
N#Cc1cc(C(=O)c2cc(Cl)ccc2O)cn(-c2ccccc2)c1=O	none
CCCCOC(=O)C[N+](C)(C)CCOC1CC2CCC1(C)C2(C)C (stereo not drawn)	L major viab 69.1
CSc1nc(C(=O)N2CCc3c([nH]c4ccccc34)C2c2ccccn2)cs1 (stereo not drawn)	WT yeast gro inh 59
Cc1c(/C=N\NC(=O)c2csc3ccccc23)cnn1C	none
CCCN(CCC)CCCOC(=O)c1ccc(Cl)cc1Cl	L major viab 90.1
COC(=O)c1sccc1NS(=O)(=O)c1ccc(OC)cc1	none
O=S(=O)(c1cccc(NC(=S)Nc2ccc(Br)cc2Cl)c1)N1CCOCC1	L major viab 52
CCN(CC)CC(O)COc1ccc2c(c1)c(C(C)=O)c(C)n2-c1ccccc1 (stereo not drawn)	L major viab 100
CCN(CC)CCNc1nc2c(c(=O)[nH]c(=O)n2C)n1CC(O)COc1ccc(Cl)cc1Cl (stereo not drawn)	L major viab 92
CC(NS(=O)(=O)c1ccc(CCC(=O)NCc2cccnc2)cc1)c1ccccc1 (stereo not drawn)	L major viab 74
COc1cccc(-c2csc(N3CCN(CC(=O)NNC(=O)c4ccc(Cl)cc4)CC3)n2)c1	none
CN1CCN(CC2(O)CCN(S(=O)(=O)c3ccc(Cl)cc3)CC2)CC1	L major viab 100
Cc1ccc(NC(=O)CS(=O)Cc2nc(-c3ccc(C)cc3)oc2C)cc1 (stereo not drawn)	none
CCOC(=O)N1CCC(N2C(=O)c3ccccc3C2Nc2cc(C(=O)OC)cc(C(=O)OC)c2)CC1 (stereo not drawn)	L major viab 62
CCN(CC)S(=O)(=O)c1ccc(N2CCOCC2)c(NC(=O)Cc2cccc3ccccc23)c1	L major viab 95
CCn1c(SC)nnc1-c1sc2cc(Cl)ccc2c1Cl	L major viab 87
CCC(c1nnnn1Cc1ccc2c(c1)OCO2)N1CCN(c2ccc(F)cc2)CC1 (stereo not drawn)	none
Cc1ccc(S(=O)(=O)N(CC(=O)NCc2ccco2)Cc2ccccc2F)cc1	L major viab 93
COc1cccc(NC(=S)N2CCCN(Cc3ccc(F)cc3)C2)c1	L major viab 87
CCN1CCN(C(=S)c2ccc([N+](=O)[O-])cc2)CC1	L major viab 58
Cc1[nH]c2ccccc2c1SCCNC(=O)c1ccc(S(=O)(=O)N2CCCC2)cc1	L major viab 99.3
O=C(CC12CC3CC(CC(C3)C1)C2)N/N=C/c1ccc([N+](=O)[O-])o1	L major viab 99
C(=C\c1ccccc1)/CN1CCN(C(c2ccccc2)c2ccccc2)CC1	WT yeast gro inh 70
S=c1[nH]nc(-c2cccc(Cl)c2)n1CCN1CCCCC1	none
Cc1cc(NC(=O)CCC(=O)N(CC2CCCO2)C(C(=O)NC2CCCC2)c2ccccc2C)no1 (stereo not drawn)	none (no result: G6PDH CS, Diaphorase act, WT yeast gro inh, Diaph inh CS)
O=C(O)c1cccc(N/N=C/C2=C(Cl)c3cc(Cl)ccc3SC2)c1	WT yeast gro inh 94
COc1ccccc1NC(=O)CC1C(=O)NCCN1C(=O)Nc1ccc(Cl)c(Cl)c1 (stereo not drawn)	L major viab 67
O=C(Nc1nnc(C2CC2)s1)C1Cc2ccccc2CN1S(=O)(=O)c1cccs1 (stereo not drawn)	none
O=C(NCCCN1CCCC1)c1cc2c(Cl)nc3ccccc3c2s1	L major viab 90.4
Cc1nn(C(C)C(=O)c2cccc(Cl)c2)c(C)c1[N+](=O)[O-] (stereo not drawn)	none
COc1ccc(-c2c/c(=N\c3nc(-c4ccccc4)c(C)s3)c3ccccc3o2)cc1O	none
CCN1CCN(Cc2ccc(NC(=O)Nc3ccc(SC)cc3)cc2)CC1	none
Cc1cccc(NC(=S)NCC23C=CC(O2)C2C(=O)N(c4ccc(Cl)cc4)C(=O)C23)c1 (stereo not drawn)	L major viab 53
Cn1c(=O)[nH]c(=O)c2c1nc(N1CCCCC1)n2CCCSc1nnnn1-c1ccccc1	none
CCN(CC)S(=O)(=O)c1cc(NC(=O)c2cc(-c3ccccn3)nc3ccccc23)ccc1C	L major viab 53.1
Cc1nc2c(ccc3nc(NC(=O)c4ccc5c(c4)OCCO5)sc32)s1	L major viab 63
CCCc1cc(=O)oc2cc(OCC(=O)NCc3cccs3)ccc12	L major viab 71
C=CCc1ccc(OCCOCCOc2cccc3cccnc23)c(OC)c1	none
COc1ccc2nc(C)cc(Nc3ccccc3O)c2c1	L major viab 59.4
COc1ccc(C(=O)C2CCCN(Cc3ccc4nonc4c3)C2)cc1OC (stereo not drawn)	L major viab 89
Cc1nn(C)c(Oc2ccccc2)c1CCNC(=O)C(C)(C)C	none
CC(C)CNC(=S)Nc1ccc(S(N)(=O)=O)cc1	none
CCOc1ccccc1NC(=S)Nc1ccc(S(N)(=O)=O)cc1	none
O=C(NCc1ccco1)c1cccc(C(F)(F)F)c1	none
O=C(NCC1CCCO1)c1cccc(NC(=O)c2ccco2)c1 (stereo not drawn)	none
CN(C)c1ccc(N=Nc2ccccc2C(=O)OCC(=O)NCC2CCCCC2)cc1	L major viab 97, WT yeast gro inh 64
O=C(NCCc1ccccc1F)C1CCCN1S(=O)(=O)c1ccc2ccccc2c1 (stereo not drawn)	L major viab 57.4
CCOc1ccc(-c2cn(-c3cccc(SC)c3)c(=O)[nH]2)cc1	none
CN(C)c1nc(N/N=C\c2ccc(Cl)c([N+](=O)[O-])c2)nc(Nc2ccc(F)cc2)n1	L major viab 97.4 (no result: G6PDH CS, Diaphorase act, WT yeast gro inh, Diaph inh CS)
O=C(Nc1nc2cc3c(cc2s1)OCCO3)c1ccncc1	L major viab 95
CC1C(C)C(O)(c2ccccc2)CCN1C (stereo not drawn)	L major viab 69.3
CCN(CC)CCNC(=O)c1sc2nc(-c3ccccc3)cn2c1C	none (no result: L major viab, G6PDH CS, Diaphorase act, Diaph inh CS)
CN(C)c1ccc(/C=C/C(=O)c2ccc3c(c2)OCCO3)cc1[N+](=O)[O-]	L major viab 92
CCOC(=O)N1CCN(CCC(=O)Nc2ccc(OC)cc2)CC1	none
Cc1nn(C)c(C(=O)Nc2ccn(C34CC5CC(CC(C5)C3)C4)n2)c1[N+](=O)[O-]	none
